Active and inactive are the calls of the source. No cut-off for these calls is given here.

Type in all cases: tissue-based
The target of experiment [1] is T1, 4-aminobutyrate aminotransferase, mitochondrial (Rattus norvegicus, UniProt P50554). Nature of the experiment: Inhibition of GABA transaminase in rat brain by Kitz-Wilson plot. In a few lines: (§1)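 GABA-T was isolated from rat brain. For time-dependent inactivation, log remaining activity was plotted against time at each inactivator concentration. Inverse slopes were then plotted against inverse inactivator concentration, and K_I and k_inact were taken from a Kitz–Wilson plot.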

Experiment [2] addresses 4-aminobutyrate aminotransferase, mitochondrial (Rattus norvegicus) (UniProt P50554). Nature of the experiment: (§2) Activity of GABA transaminase in rat brain.
Experiment [3] deals with T1, 4-aminobutyrate aminotransferase, mitochondrial. Described as §2.
For experiment [4], the target named is 4-aminobutyrate aminotransferase, mitochondrial (Rattus norvegicus) (UniProt P50554). Nature of the experiment: Ratio of Kinact to KI for GABA transaminase in rat brain. In a few lines:
as §1

For experiment [5] the target is unchanged. Nature of the experiment: Inhibition of GABA transaminase in rat brain at 45 uM after 40 mins in presence of alpha-ketoglutarate. In a few lines: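 Rat brain GABA-T was incubated with GABA, inhibitor (45 μM) and varying α-ketoglutarate concentrations together for 40 min before enzyme activity was measured.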
Experiment [6] has the same target. As to the kind of experiment: Inhibition of GABA transaminase in rat brain at 60 uM after 30 mins by gel filtration. In a few lines:
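Rat brain GABA-T was incubated with 60 μM inhibitor at 25 °C for 30 min and an aliquot was assayed. The remaining mixture was passed through Sephadex G50 to remove small molecules and assayed again. An identical sample without inactivator served as control. Values are mean ± SEM, n = 6.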
A general note: Size exclusion chromatography separates by hydrodynamic size, large species first.

Experiment [7] has the same target. As to the kind of experiment: Inhibition of GABA transaminase in rat brain at 30 uM for 40 mins in presence of 30 mM alpha-ketoglutarate. In a few lines:
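Rat brain GABA-T was preincubated with inhibitor (30 μM) for 40 min. Increasing concentrations of α-ketoglutarate, up to 30 mM, were then added and residual activity was measured. A no-inactivator control was run. Values are mean ± SEM, n = 6.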

T1 sequence (P50554 whole entry): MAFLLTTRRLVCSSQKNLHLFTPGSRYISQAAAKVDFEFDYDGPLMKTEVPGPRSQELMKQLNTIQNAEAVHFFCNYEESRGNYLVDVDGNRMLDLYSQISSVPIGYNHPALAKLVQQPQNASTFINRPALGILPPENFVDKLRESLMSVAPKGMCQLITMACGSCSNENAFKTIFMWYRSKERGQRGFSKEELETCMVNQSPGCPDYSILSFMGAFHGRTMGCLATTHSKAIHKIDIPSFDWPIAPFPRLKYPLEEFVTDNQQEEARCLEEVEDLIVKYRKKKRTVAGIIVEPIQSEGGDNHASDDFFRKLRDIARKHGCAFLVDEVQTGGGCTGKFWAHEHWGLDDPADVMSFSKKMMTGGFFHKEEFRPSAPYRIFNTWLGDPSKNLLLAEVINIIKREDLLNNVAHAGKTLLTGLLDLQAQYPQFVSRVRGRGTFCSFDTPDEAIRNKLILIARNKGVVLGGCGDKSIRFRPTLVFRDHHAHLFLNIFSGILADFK
Sequence of 4-aminobutyrate aminotransferase, mitochondrial (Rattus norvegicus) (P50554 28-500 limits assumed): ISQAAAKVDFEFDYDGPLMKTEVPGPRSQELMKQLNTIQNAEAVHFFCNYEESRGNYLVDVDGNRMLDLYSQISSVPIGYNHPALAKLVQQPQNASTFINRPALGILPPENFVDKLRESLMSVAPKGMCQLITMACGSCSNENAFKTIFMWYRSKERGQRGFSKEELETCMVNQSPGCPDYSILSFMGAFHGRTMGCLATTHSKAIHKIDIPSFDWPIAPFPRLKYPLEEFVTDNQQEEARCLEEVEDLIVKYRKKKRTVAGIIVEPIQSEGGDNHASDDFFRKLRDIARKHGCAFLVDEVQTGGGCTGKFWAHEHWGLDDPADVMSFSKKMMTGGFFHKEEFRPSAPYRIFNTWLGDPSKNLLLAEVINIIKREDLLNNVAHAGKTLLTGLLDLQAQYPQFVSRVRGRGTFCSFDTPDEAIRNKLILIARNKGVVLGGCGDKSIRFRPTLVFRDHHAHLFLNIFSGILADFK

In general, IC50 refers to the concentration needed to halve the response being measured. `O=Cc1ccc(O)cc1` [4-HYDROXYBENZALDEHYDE] gave an IC50 in experiment [1] of 16.5 µM.

The term Ki denotes the dissociation constant of the complex between target and ligand, obtained from inhibition or displacement. A high value points to lower affinity. For `O=C(CCCl)c1ccc(O)cc1`, in experiment [1], half-maximal inhibition (IC50) was put at 3.99 µM. In experiment [2], this molecule had a Kinact of 0.0457 min⁻¹. The molecule also yielded a Ki in experiment [3] of 24.3 µM. For the same molecule, in experiment [4], the Ratio was 1.88. Besides, the outcome in experiment [5] was inactive. The result in experiment [6] and in experiment [7] was Active.

Values taken from ChEMBL document CHEMBL1143378, “Inactivation of GABA transaminase by 3-chloro-1-(4-hydroxyphenyl)propan-1-one” (Bioorg Med Chem Lett, 2009).
